Legend:
Details in all cases: tested as the 18F-labelled form
[1] = species on record: Rattus norvegicus; assay: Regional uptake of [18F]AFA in thalamus of rat pretreated with compound citalopram; n=3; format: functional, organism-based
How it was run: (§1)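 Male Sprague-Dawley rats, three per group, received blocker (2 mg/kg iv in saline) or saline only (controls) 10–15 min before about 20 µCi of tail-vein F-18 radioligand. Killed 60 min after tracer. Blood and brain regions weighed and gamma-counted. %ID/g was decay- and tail-corrected; mean ± SD.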

[2] = species on record: Rattus norvegicus; assay: Regional uptake of [18F]-AFA in striatum of rat pretreated with compound GBR-12935; n=3; format: functional, organism-based; how it was run: as §1
[3] = biological target: Sodium-dependent serotonin transporter (Rattus norvegicus) (UniProt P31652); assay: Specific binding of [18F]AFA in rat striatum after GBR-12935 treatment; n=3; format: functional, tissue-based
How it was run: (§2)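 Rats, three per group, were pretreated iv with blocker at 2 mg/kg in saline, or with saline as control, 10–15 min before tail-vein F-18 radioligand (about 20 µCi). Killed at 60 min and regional %ID/g determined. Specific binding = (region activity − cerebellum activity)/cerebellum activity; mean ± SD.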

[4] = species on record: Rattus norvegicus; assay: Regional uptake of [18F]AFA in hypothalamus of rat pretreated with compound citalopram; n=3; format: functional, organism-based; how it was run: as §1
[5] = species on record: Rattus norvegicus; assay: Regional uptake of [18F]AFA in striatum of rat pretreated with compound nisoxetine; n=3; format: functional, organism-based; how it was run: as §1
[6] = species on record: Rattus norvegicus; assay: Regional uptake of [18F]-AFA in hypothalamus of rat pretreated with compound nisoxetine; n=3; format: functional, organism-based; how it was run: as §1
[7] = biological target: Sodium-dependent serotonin transporter (Rattus norvegicus) (UniProt P31652); assay: Specific binding of [18F]AFA in rat hippocampus after nisoxetine treatment; n=3; format: functional, tissue-based; how it was run: as §2
[8] = biological target: Sodium-dependent serotonin transporter (Rattus norvegicus) (UniProt P31652); assay: Specific binding of [18F]-AFA in rat striatum after nisoxetine treatment; n=3; format: functional, tissue-based; how it was run: as §2
[9] = biological target: Sodium-dependent serotonin transporter (Rattus norvegicus) (UniProt P31652); assay: Specific binding in rat hypothalamus at 10 min postinjection in vivo; format: functional, organism-based
How it was run: (§3)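 Male Sprague-Dawley rats, n=3 per time point, received about 20 µCi of F-18 radioligand in saline iv by tail vein and were killed at 10–120 min. %ID/g was measured with decay and tail-residual correction. Hypothalamic specific binding = (%ID/g hypothalamus − %ID/g cerebellum)/%ID/g cerebellum; mean ± SD.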

[10] = biological target: Sodium-dependent serotonin transporter (Rattus norvegicus) (UniProt P31652); assay: Specific binding of [18F]AFA in rat thalamus after nisoxetine treatment; n=3; format: functional, tissue-based; how it was run: as §2
[11] = species on record: Rattus norvegicus; assay: Regional uptake of [18F]AFA in hypothalamus of rat pretreated with compound 7e; n=3; format: functional, organism-based
[12] = biological target: Sodium-dependent serotonin transporter (Rattus norvegicus) (UniProt P31652); assay: Specific binding of [18F]AFA in rat frontal cortex after nisoxetine treatment; n=3; format: functional, tissue-based; how it was run: as §2
[13] = biological target: Sodium-dependent serotonin transporter (Rattus norvegicus) (UniProt P31652); assay: Specific binding of [18F]AFA in rat hypothalamus after citalopram treatment; n=3; format: functional, tissue-based; how it was run: as §2
[14] = species on record: Rattus norvegicus; assay: Regional uptake of [18F]AFA in striatum of rat pretreated with compound citalopram; n=3; format: functional, organism-based; how it was run: as §1
[15] = biological target: Sodium-dependent serotonin transporter (Rattus norvegicus) (UniProt P31652); assay: Specific binding of [18F]-AFA in rat striatum after citalopram treatment; n=3; format: functional, tissue-based; how it was run: as §2
[16] = species on record: Rattus norvegicus; assay: Regional uptake of [18F]AFA in hippocampus of rat pretreated with compound citalopram; n=3; format: functional, organism-based; how it was run: as §1
[17] = species on record: Rattus norvegicus; assay: Regional uptake of [18F]AFA in frontal cortex of rat pretreated with compound citalopram; n=3; format: functional, organism-based; how it was run: as §1
[18] = biological target: Sodium-dependent serotonin transporter (Rattus norvegicus) (UniProt P31652); assay: Specific binding of [18F]AFA in rat frontal cortex after citalopram treatment; n=3; format: functional, tissue-based; how it was run: as §2
[19] = biological target: Sodium-dependent serotonin transporter (Rattus norvegicus) (UniProt P31652); assay: Specific binding in rat hypothalamus at 60 min postinjection in vivo; format: functional, organism-based; how it was run: as §3
[20] = biological target: Sodium-dependent serotonin transporter (Rattus norvegicus) (UniProt P31652); assay: Specific binding in rat hypothalamus at 30 min postinjection in vivo; format: functional, organism-based; how it was run: as §3
[21] = biological target: Sodium-dependent serotonin transporter (Rattus norvegicus) (UniProt P31652); assay: Specific binding of [18F]AFA in rat hippocampus after citalopram treatment; n=3; format: functional, tissue-based; how it was run: as §2
[22] = biological target: Sodium-dependent serotonin transporter (Rattus norvegicus) (UniProt P31652); assay: Specific binding of [18F]AFA in rat thalamus after citalopram treatment; n=3; format: functional, tissue-based; how it was run: as §2
[23] = species on record: Rattus norvegicus; assay: Regional uptake of [18F]AFA in hippocampus of rat pretreated with compound nisoxetine; n=3; format: functional, organism-based; how it was run: as §1
[24] = species on record: Rattus norvegicus; assay: Regional uptake of [18F]AFA in blood of rat pretreated with compound 7e; n=3; format: functional, organism-based

Sequence of Sodium-dependent serotonin transporter (Rattus norvegicus) (P31652 whole entry): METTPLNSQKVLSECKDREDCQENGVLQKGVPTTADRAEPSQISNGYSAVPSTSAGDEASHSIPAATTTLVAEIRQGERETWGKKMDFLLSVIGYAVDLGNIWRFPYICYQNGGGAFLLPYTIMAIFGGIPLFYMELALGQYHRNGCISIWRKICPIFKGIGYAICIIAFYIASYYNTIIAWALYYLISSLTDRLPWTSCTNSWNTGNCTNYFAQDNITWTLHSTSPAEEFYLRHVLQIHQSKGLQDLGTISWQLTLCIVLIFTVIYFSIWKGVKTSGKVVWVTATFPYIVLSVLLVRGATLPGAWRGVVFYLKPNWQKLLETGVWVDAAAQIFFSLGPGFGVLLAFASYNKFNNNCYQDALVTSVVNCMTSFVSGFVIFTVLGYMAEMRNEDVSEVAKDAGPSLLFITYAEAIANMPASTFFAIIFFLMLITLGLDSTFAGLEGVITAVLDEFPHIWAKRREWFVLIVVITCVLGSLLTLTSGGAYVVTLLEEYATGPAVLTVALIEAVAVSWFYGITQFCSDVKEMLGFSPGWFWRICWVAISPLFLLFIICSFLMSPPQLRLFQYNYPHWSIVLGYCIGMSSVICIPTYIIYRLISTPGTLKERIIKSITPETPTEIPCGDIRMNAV

- Specific binding [3]: 2.62 %ID/g
- Specific binding [7]: 1.63 %ID/g
- Specific binding [8]: 2.1 %ID/g
- Specific binding [9]: 0.96 %ID/g
- Specific binding [10]: 3.56 %ID/g
- Specific binding [12]: 1.82 %ID/g
- Specific binding [13]: 1 %ID/g
- Specific binding [15]: 0.5 %ID/g
- Specific binding [18]: 0.31 %ID/g
- Specific binding [19]: 3.35 %ID/g
- Specific binding [20]: 2.22 %ID/g
- Specific binding [21]: 0.54 %ID/g
- Specific binding [22]: 0.89 %ID/g
SMILES: CN(C)Cc1ccccc1Sc1ccc(CCF)cc1N
- Uptake [1]: 0.11 %ID/g
- Uptake [2]: 0.2 %ID/g
- Uptake [4]: 0.12 %ID/g
- Uptake [5]: 0.21 %ID/g
- Uptake [6]: 0.33 %ID/g
- Uptake [11]: 0.15 %ID/g
- Uptake [14]: 0.09 %ID/g
- Uptake [16]: 0.09 %ID/g
- Uptake [17]: 0.08 %ID/g
- Uptake [23]: 0.17 %ID/g
- Uptake [24]: 0.06 %ID/g

From ChEMBL document CHEMBL1145212, “Fluorinated diaryl sulfides as serotonin transporter ligands: synthesis, structure-activity relationship study, and in vivo evaluation of fluorine-18-labeled compounds as PET imaging agents” (J Med Chem, 2005)
